Source: ChEMBL document CHEMBL4414574, “Structure-Based Discovery and Development of a Series of Potent and Selective Bromodomain and Extra-Terminal Protein Inhibitors” (J Med Chem, 2019)
Activity calls are given as the source filed them. The rule behind the calls is not given here.

Columns and labels:
[1] = target: T1, Bromodomain-containing protein 4 (Homo sapiens, UniProt O60885); experiment: Inhibition of BRD4 bromodomain 2 (unknown origin)
MM1.S = experiment: Antiproliferative activity against human MM1S cells after 72 hrs by CCK8 or SRB assay; format: functional, cell-based
Procedure, shortened: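 IC50 against MM.1S cell proliferation was taken as the mean of three independent experiments, each run in triplicate, reported with SEM.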

[2] = target: Bromodomain-containing protein 2 (Homo sapiens) (UniProt P25440); experiment: Inhibition of BRD2 bromodomain 2 (unknown origin)
Sequence of Bromodomain-containing protein 2 (Homo sapiens) (P25440 whole entry, looked up): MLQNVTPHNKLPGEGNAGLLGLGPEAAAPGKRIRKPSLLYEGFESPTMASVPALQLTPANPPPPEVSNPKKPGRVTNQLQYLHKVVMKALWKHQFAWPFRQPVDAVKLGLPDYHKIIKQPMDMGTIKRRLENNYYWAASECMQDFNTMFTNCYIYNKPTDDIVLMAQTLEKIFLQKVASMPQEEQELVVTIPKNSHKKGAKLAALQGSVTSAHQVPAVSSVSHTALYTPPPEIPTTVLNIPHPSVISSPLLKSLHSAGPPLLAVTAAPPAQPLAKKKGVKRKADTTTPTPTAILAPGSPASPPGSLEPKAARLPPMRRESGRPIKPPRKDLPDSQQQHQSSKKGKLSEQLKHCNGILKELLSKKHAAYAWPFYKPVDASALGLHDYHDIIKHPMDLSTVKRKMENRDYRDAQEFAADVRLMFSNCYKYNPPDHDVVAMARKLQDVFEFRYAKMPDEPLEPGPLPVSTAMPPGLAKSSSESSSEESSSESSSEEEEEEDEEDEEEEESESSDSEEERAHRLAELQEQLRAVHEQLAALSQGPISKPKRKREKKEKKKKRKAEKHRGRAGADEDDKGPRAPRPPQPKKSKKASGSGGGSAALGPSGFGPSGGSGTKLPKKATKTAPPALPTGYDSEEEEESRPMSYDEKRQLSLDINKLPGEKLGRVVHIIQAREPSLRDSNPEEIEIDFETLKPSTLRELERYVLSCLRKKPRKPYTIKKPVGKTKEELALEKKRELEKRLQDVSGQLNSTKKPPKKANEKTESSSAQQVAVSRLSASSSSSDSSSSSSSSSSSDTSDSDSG
Procedure, shortened: (§1)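 Bromodomain binding panel (32 bromodomains) screened at 1 μM; primary binding read-out reported as percent of control, lower values meaning stronger binding.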

[3] = target: Bromodomain-containing protein 2 (Homo sapiens) (UniProt P25440); experiment: Inhibition of BRD2 bromodomain 1 (unknown origin)
[4] = target: T1, Bromodomain-containing protein 4; experiment: Inhibition of BRD4 bromodomain 1 (unknown origin)
Procedure, shortened: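 BRD4 BD1 (His6-tagged, E. coli BL21(DE3)-expressed, Ni-NTA purified) at 10 nM with 5 nM FITC-labelled (+)-JQ1 tracer; 50 mM HEPES pH 7.4, 150 mM NaCl, 0.5 mM CHAPS, DMSO 2‰ final; graded inhibitor; 4 h dark equilibration at room temperature; fluorescence anisotropy read (ex 485/em 530 nm). IC50 from two independent experiments in duplicate, mean ± SEM.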

[5] = target: T1, Bromodomain-containing protein 4; experiment: Displacement of 5-FITC labelled (+)-JQ1 from His6-tagged human BRD4 bromodomain 1 expressed in Escherichia coli BL21(DE3) )-codon plus-RIL cells incubated for 4 hrs in dark condition by fluorescence anisotropy binding assay
[6] = target: Histone acetyltransferase p300 (Homo sapiens) (UniProt Q09472); experiment: Inhibition of EP300 (unknown origin) at 1 uM; procedure, shortened: as §1
Sequence of Histone acetyltransferase p300 (Homo sapiens) (Q09472 whole entry): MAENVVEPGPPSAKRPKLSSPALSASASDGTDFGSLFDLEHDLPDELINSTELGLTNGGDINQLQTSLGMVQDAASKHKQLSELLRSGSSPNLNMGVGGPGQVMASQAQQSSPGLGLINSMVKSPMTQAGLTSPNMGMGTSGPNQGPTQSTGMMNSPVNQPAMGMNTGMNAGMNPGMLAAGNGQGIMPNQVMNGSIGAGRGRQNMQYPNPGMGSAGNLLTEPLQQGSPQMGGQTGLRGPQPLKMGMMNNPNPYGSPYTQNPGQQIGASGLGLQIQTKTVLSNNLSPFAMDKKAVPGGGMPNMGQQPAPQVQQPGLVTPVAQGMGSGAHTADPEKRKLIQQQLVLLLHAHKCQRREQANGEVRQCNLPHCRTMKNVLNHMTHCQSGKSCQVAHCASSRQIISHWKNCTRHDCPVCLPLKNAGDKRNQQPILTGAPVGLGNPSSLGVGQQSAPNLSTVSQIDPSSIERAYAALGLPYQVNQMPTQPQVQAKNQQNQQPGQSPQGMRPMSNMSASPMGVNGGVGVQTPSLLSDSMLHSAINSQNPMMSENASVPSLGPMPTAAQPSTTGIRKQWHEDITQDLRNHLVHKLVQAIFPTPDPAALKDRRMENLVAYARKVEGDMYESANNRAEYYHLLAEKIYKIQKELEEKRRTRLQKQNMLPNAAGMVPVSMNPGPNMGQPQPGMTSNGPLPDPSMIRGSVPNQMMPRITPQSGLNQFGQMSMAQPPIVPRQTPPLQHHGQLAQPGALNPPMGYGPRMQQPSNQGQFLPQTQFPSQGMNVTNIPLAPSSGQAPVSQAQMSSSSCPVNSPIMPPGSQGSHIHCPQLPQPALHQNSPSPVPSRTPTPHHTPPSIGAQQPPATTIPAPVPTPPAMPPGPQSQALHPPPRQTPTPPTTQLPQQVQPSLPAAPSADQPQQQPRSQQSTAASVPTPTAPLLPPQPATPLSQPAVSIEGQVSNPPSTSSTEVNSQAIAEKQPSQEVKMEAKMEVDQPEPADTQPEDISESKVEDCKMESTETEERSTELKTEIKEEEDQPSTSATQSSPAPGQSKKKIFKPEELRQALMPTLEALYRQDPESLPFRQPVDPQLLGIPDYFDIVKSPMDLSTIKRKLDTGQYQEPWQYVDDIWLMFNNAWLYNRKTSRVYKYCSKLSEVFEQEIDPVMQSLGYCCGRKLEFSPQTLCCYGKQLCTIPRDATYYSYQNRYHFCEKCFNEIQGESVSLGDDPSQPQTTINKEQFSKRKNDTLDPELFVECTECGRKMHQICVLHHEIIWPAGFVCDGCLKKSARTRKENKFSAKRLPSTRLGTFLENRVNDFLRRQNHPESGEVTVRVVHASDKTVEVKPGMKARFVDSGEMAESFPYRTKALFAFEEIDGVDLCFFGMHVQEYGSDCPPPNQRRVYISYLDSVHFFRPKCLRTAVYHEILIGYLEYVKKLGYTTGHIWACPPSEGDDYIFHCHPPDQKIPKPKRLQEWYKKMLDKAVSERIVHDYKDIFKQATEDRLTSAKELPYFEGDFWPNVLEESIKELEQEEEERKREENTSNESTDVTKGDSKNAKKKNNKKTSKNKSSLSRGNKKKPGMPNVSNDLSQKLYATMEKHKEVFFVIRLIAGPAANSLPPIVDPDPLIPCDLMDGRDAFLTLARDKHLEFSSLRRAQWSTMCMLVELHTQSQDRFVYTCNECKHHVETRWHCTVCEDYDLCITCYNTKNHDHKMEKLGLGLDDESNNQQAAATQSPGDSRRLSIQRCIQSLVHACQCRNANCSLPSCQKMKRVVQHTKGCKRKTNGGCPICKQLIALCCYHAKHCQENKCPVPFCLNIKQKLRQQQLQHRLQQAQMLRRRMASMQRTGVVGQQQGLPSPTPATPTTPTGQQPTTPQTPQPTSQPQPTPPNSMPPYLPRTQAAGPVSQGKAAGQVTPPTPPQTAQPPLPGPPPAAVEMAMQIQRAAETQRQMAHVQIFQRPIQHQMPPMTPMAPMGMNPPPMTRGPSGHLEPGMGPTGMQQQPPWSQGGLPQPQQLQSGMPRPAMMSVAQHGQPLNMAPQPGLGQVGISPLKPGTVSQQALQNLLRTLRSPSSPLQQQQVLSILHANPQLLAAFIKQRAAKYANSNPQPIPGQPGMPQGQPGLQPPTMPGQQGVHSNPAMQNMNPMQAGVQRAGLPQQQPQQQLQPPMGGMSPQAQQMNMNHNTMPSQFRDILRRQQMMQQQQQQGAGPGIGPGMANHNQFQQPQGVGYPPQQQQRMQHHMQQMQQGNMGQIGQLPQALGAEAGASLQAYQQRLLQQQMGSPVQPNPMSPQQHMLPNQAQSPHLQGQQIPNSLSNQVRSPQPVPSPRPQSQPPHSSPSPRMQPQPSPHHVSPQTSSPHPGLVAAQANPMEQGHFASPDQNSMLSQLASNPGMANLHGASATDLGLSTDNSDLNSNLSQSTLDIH

[7] = Tmax in ICR mouse at 10 mg/kg, po administered via gavage measured after 0.25 to 24 hrs by UPLC/MS analysis; format: ADME, organism-based; details: in vivo
Procedure, shortened: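 Male ICR mice dosed orally (3, 10 or 100 mg/kg, per line) in 1% DMSO/0.5% HPMC vehicle; plasma drug levels measured.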

[8] = AUC (0 to t) in ICR mouse at 10 mg/kg, po administered via gavage measured after 0.25 to 24 hrs by UPLC/MS analysis; format: ADME, organism-based; set-up: time 0.25-24 hr, dose 10 mg/kg, route oral; details: in vivo
Procedure, shortened: (§2)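 Male ICR mice were dosed orally in 1% DMSO/0.5% HPMC vehicle. Plasma (and brain, where stated) concentrations gave Tmax, Cmax, T1/2, AUC0-t and AUC0-inf.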

[9] = Cmax in ICR mouse at 10 mg/kg, po administered via gavage measured after 0.25 to 24 hrs by UPLC/MS analysis; format: ADME, organism-based; set-up: dose 10 mg/kg, route oral; details: in vivo
Procedure, shortened: (§3)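 Male ICR mice dosed orally in 1% DMSO/0.5% HPMC vehicle; plasma or brain drug levels used to derive Tmax, Cmax, AUC0-t, AUC0-inf and T1/2.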

[10] = AUC (0 to infinity) in ICR mouse at 10 mg/kg, po administered via gavage measured after 0.25 to 24 hrs by UPLC/MS analysis; format: ADME, organism-based; set-up: dose 10 mg/kg, route oral, time infinity; details: in vivo; procedure, shortened: as §2
[11] = Half life in ICR mouse at 10 mg/kg, po administered via gavage measured after 0.25 to 24 hrs by UPLC/MS analysis; format: ADME, organism-based; details: in vivo; procedure, shortened: as §3
BT-549 = experiment: Antiproliferative activity against human BT549 cells after 72 hrs by CCK8 or SRB assay; format: functional, cell-based
SW-620 = experiment: Antiproliferative activity against human SW620 cells after 72 hrs by CCK8 or SRB assay; format: functional, cell-based
Hep 3B2 = experiment: Antiproliferative activity against human Hep3B cells after 72 hrs by CCK8 or SRB assay; format: functional, cell-based
AGS = experiment: Antiproliferative activity against human AGS cells after 72 hrs by CCK8 or SRB assay; format: functional, cell-based
NCI-H522 = experiment: Antiproliferative activity against human NCI-H522 cells after 72 hrs by CCK8 or SRB assay; format: functional, cell-based
Homo sapiens = organism: Homo sapiens; experiment: Antiproliferative activity against human TY82 cells after 72 hrs by CCK8 or SRB assay; format: functional, cell-based
HT-29 = experiment: Antiproliferative activity against human HT-29 cells after 72 hrs by CCK8 or SRB assay; format: functional, cell-based
SK-OV-3 = experiment: Antiproliferative activity against human SKOV3 cells after 72 hrs by CCK8 or SRB assay; format: functional, cell-based
A549 = experiment: Antiproliferative activity against human A549 cells after 72 hrs by CCK8 or SRB assay; format: functional, cell-based
KG-1 = experiment: Antiproliferative activity against human KG1 cells after 72 hrs by CCK8 or SRB assay; format: functional, cell-based
RKO = experiment: Antiproliferative activity against human RKO cells after 72 hrs by CCK8 or SRB assay; format: functional, cell-based
MDA-MB-468 = experiment: Antiproliferative activity against human MDA-MB-468 cells after 72 hrs by CCK8 or SRB assay; format: functional, cell-based
HuTu80 = experiment: Antiproliferative activity against human HuTu 80 cells after 72 hrs by CCK8 or SRB assay; format: functional, cell-based
MV4-11 = experiment: Antiproliferative activity against human MV4-11 cells after 72 hrs by CCK8 or SRB assay; format: functional, cell-based
NCI-H1299 = experiment: Antiproliferative activity against human NCI-H1299 cells after 72 hrs by CCK8 or SRB assay; format: functional, cell-based
MDA-MB-436 = experiment: Antiproliferative activity against human MDA-MB-436 cells after 72 hrs by CCK8 or SRB assay; format: functional, cell-based

## Cc1ccc(-n2nc(C(=O)N3C4CCC3CN(C)C4)nc2-c2ccc3c(c2)N(C2CCCC2)[C@H](C)C(=O)N3C)cc1
[1]
  inhibition: Active
MM1.S
  IC50: 7.9 nM
[2]
  inhibition: Active
[3]
  inhibition activity call (active/inactive): Active
[4]
  inhibition: Active
[5]
  IC50: 6.6 nM
[6]
  inhibition: inactive

## C[C@@H]1C(=O)N(C)c2ccc(-c3nc(C(=O)N4CCN(C)CC4)nn3-c3ccccc3)cc2N1C1CCCC1
MM1.S
  IC50: 60.1 nM
[5]
  IC50: 7.1 nM

## Cc1ccc(-n2nc(C(=O)N3C[C@@H](NC(=O)OC(C)(C)C)C4(CC4)C3)nc2-c2ccc3c(c2)N(C2CCCC2)[C@H](C)C(=O)N3C)cc1
MM1.S
  IC50: 485 nM
[5]
  IC50: 9.6 nM

## Cc1ccc(-n2nc(C(=O)N3CCCN(C)CC3)nc2-c2ccc3c(c2)N(C2CCCC2)[C@H](C)C(=O)N3C)cc1
[1]
  inhibition: Active
MM1.S
  IC50: 8 nM
[2]
  inhibition: Active
[3]
  inhibition activity call (active/inactive): Active
[4]
  inhibition: Active
[6]
  inhibition: inactive

## Cc1ccc(-n2nc(C(=O)N3CCN(C)CC3)nc2-c2ccc3c(c2)N(C2CCCC2)[C@H](C)C(=O)N3C)c(C)c1
MM1.S
  IC50: 17.8 nM
[5]
  IC50: 4.5 nM

## Cc1ccc(N2C(=O)CSC2c2ccc3c(c2)N(C2CC2)C(C)C(=O)N3C)cc1 (stereo not drawn)
[5]
  IC50: 142 nM

## Cc1ccc(-n2nc(C(=O)N3CCN(C)CC3)nc2-c2ccc3c(c2)N(C2CCCC2)[C@H](C)C(=O)N3C)cc1F
[1]
  inhibition: Active
MM1.S
  IC50: 13 nM
[7]
  Tmax: 18 min
[2]
  inhibition: Active
[3]
  inhibition activity call (active/inactive): Active
[4]
  inhibition: Active
[8]
  AUC(0-t): 8150 ng·h/mL
[9]
  Cmax: 4970 ng/mL
[5]
  IC50: 4.2 nM
[10]
  AUC(0-inf): 8360 ng·h/mL
[6]
  inhibition: inactive
[11]
  half-life: 90 min

## Cc1ccc(-n2nc(C(=O)N3CCC4(CCCC4)CC3)nc2-c2ccc3c(c2)N(C2CCCC2)[C@H](C)C(=O)N3C)cc1
MM1.S
  IC50: 2400 nM
[5]
  IC50: 27.2 nM

## Cc1ccc(-n2nc(C(=O)N3CC4CCC(C3)N4C)nc2-c2ccc3c(c2)N(C2CCCC2)[C@H](C)C(=O)N3C)cc1
[1]
  inhibition: Active
MM1.S
  IC50: 10.1 nM
[2]
  inhibition: Active
[3]
  inhibition activity call (active/inactive): Active
[4]
  inhibition: Active
[5]
  IC50: 4.6 nM
[6]
  inhibition: inactive

## Cc1ccc(-n2nc(C(=O)N3C[C@@H](N)C4(CC4)C3)nc2-c2ccc3c(c2)N(C2CCCC2)[C@H](C)C(=O)N3C)cc1
MM1.S
  IC50: 43.5 nM
[5]
  IC50: 6.1 nM

## CCN1CCN(C(=O)c2nc(-c3ccc4c(c3)N(C3CCCC3)[C@H](C)C(=O)N4C)n(-c3ccc(C)cc3)n2)CC1
MM1.S
  IC50: 25.1 nM
[5]
  IC50: 5.8 nM

## Cc1onc(-c2ccccc2)c1-c1ccc2c(c1)N(C1CCCC1)[C@H](C)C(=O)N2C
[5]
  IC50: 100 nM

## C[C@@H]1C(=O)N(C)c2ccc(-c3nc(C(=O)N4CCN(C)CC4)nn3-c3ccc(Cl)cc3)cc2N1C1CCCC1
MM1.S
  IC50: 48.5 nM
[5]
  IC50: 6.8 nM

## Cc1ccc(-n2nc(C(=O)N3CCC4(CCOC4)CC3)nc2-c2ccc3c(c2)N(C2CCCC2)[C@H](C)C(=O)N3C)cc1
MM1.S
  IC50: 485 nM
[5]
  IC50: 7.9 nM

## Cc1ccc(-n2nc(C(=O)N3CCN(C4CC4)CC3)nc2-c2ccc3c(c2)N(C2CCCC2)[C@H](C)C(=O)N3C)cc1
MM1.S
  IC50: 87.5 nM
[5]
  IC50: 5.9 nM

## Cc1ccc(-n2nc(C(=O)N3CCN(C(C)C)CC3)nc2-c2ccc3c(c2)N(C2CCCC2)[C@H](C)C(=O)N3C)cc1
MM1.S
  IC50: 125 nM
[5]
  IC50: 4.8 nM

## Cc1ccc(-n2nnnc2-c2ccc3c(c2)N(C2CC2)C(C)C(=O)N3C)cc1 (stereo not drawn)
MM1.S
  IC50: 47.7 nM
[5]
  IC50: 14.4 nM

## Cc1ccc(-n2nc(C(=O)N3CCN4CCCC4C3)nc2-c2ccc3c(c2)N(C2CCCC2)[C@H](C)C(=O)N3C)cc1 (stereo partly drawn)
[1]
  inhibition: Active
MM1.S
  IC50: 6.4 nM
[2]
  inhibition: Active
[3]
  inhibition activity call (active/inactive): Active
[4]
  inhibition: Active
[5]
  IC50: 8.7 nM
[6]
  inhibition: inactive

## Cc1sc2c(c1C)C(c1ccc(Cl)cc1)=N[C@@H](CC(=O)OC(C)(C)C)c1nnc(C)n1-2
BT-549
  Activity: Active
SW-620
  Activity: Active
Hep 3B2
  Activity: Active
AGS
  Activity: Active
NCI-H522
  Activity: Active
Homo sapiens
  Activity: Active
HT-29
  Activity: Active
SK-OV-3
  Activity: Active
A549
  Activity: Active
KG-1
  Activity: Active
RKO
  Activity: Active
MDA-MB-468
  Activity: Active
HuTu80
  Activity: Active
MV4-11
  Activity: Active
NCI-H1299
  Activity: Active
MDA-MB-436
  Activity: Active

## Cc1ccc(-n2nc(C(=O)N(C)CCN(C)C)nc2-c2ccc3c(c2)N(C2CCCC2)[C@H](C)C(=O)N3C)cc1
[1]
  inhibition: Active
MM1.S
  IC50: 16.2 nM
[2]
  inhibition: Active
[3]
  inhibition activity call (active/inactive): Active
[4]
  inhibition: Active
[5]
  IC50: 7 nM
[6]
  inhibition: inactive

## Cc1ccc(-n2nnnc2-c2ccc3c(c2)N(C2CCCC2)C(C)C(=O)N3C)cc1 (stereo not drawn)
MM1.S
  IC50: 1230 nM
[5]
  IC50: 9.5 nM
